# Measurements: article PMC10884804 (Food Chemistry: X, 2024)
# Ends that are not written are not given here. * marks the point of attachment. Dodecyl = CCCCCCCCCCCC*; Octyl = CCCCCCCC*
# Experiments:
# Shewanella [1] = assay: MIC by two-fold serial dilution; assay type: cell-based; conditions: for MIC: two-fold serial dilution, at least three repeats
# Shewanella [2] = assay: Cell wall permeability; assay type: cell-based; conditions: peptide at MIC, 37℃, 4 h
# How it was run: (§1)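 Bacteria from a national culture collection were incubated with the test compound at the MIC (the control received an equal volume of sterile water) at 37°C for 4 h. Samples were centrifuged at 4°C and 5000 x g for 10 min, and alkaline phosphatase (AKP) was measured in the supernatant. Each experiment was done at least three times, reported as mean ± SD.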
# [3] = Circular dichroism secondary structure; assay type: physicochemical; conditions: aqueous solution, 190–270 nm
# How it was run: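 The test compound was dissolved in sterile PBS and in 2.5 % SDS buffer (a membrane-mimetic hydrophobic environment), then filtered through 0.22 µm. Spectra were scanned at 190-270 nm with 1 nm bandwidth and 0.5 s interval in a 0.1 cm cuvette. Ellipticity (mdeg) was converted to molar residue ellipticity using residue number, peptide concentration and path length.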
# [4] = Self-assembly morphology by TEM; assay type: physicochemical; conditions: aqueous solution, 1 mM
# Pseudomonas [5] = assay: Cell wall permeability; assay type: cell-based; conditions: peptide at MIC, 37℃, 4 h
# How it was run: as §1
# Pseudomonas [6] = assay: Cell membrane permeability, PI/FDA flow cytometry; assay type: cell-based; conditions: peptide at MIC, 37℃, 1 h, sum of Q1 and Q2
# Pseudomonas [7] = assay: MIC by two-fold serial dilution; assay type: cell-based; conditions: for MIC: two-fold serial dilution, at least three repeats
# Shewanella [8] = assay: Cell membrane permeability, PI/FDA flow cytometry; assay type: cell-based; conditions: peptide at MIC, 37℃, 1 h; for bacteria distributed in Q1 and Q2 regions (disturbed membranes): Shewanella, sum of Q1 and Q2
# Pseudomonas [9] = assay: Ultrastructural observation of treated bacteria; assay type: cell-based; conditions: cells treated with peptide
MIC (Shewanella [1]) [µM],MIC (Pseudomonas [7]) [µM],Substance,cell wall permeability (AKP leakage) (Shewanella [2]),secondary structure [3],self-assembly morphology [4],cell wall permeability (AKP leakage) (Pseudomonas [5]),bacteria distributed in Q1 and Q2 regions (disturbed membranes) (Pseudomonas [6]) [%],"bacteria in Q1 region (PI-positive, FDA-negative) (Shewanella [8]; Shewanella (Fig. 4D), flow cytometry) [%]",bacteria distributed in Q1 and Q2 regions (disturbed membranes) (Shewanella [8]) [%],morphological changes of bacterial cells (TEM) (Pseudomonas [9]),"antibacterial activity (in words) (Shewanella [1]; bacterial survival rate, S.2)","antibacterial activity (in words) (Pseudomonas [7]; bacterial survival rate, S.2)"
4,4,C8-AL-16: AL-16 with alkyl chain (C8) attached to the N-terminus (Octyl-AKATKAAKALLKLWLL),significantly enhanced,β-folded structure,nanospheres in the form of micelles,significantly enhanced,> 98,38.80,> 98,"disrupted by lysis, and the contents leaked, resulting in serious damage",–,–
–,–,APATPAAPALLPLWLL [AP-16],–,randomly curled structure,did not exhibit an evident self-assembly morphology,–,–,–,–,–,no significant antibacterial activity,no significant antibacterial activity
4,4,C12-AL-16: AL-16 with alkyl chain (C12) attached to the N-terminus (Dodecyl-AKATKAAKALLKLWLL),–,α-helix,nanospheres in the form of micelles,–,> 98,–,> 98,"bacterial contents were lost; however, the basic membrane structure was maintained",–,–

Substance,MIC (Shewanella [1]) [µM],MIC (Pseudomonas [7]) [µM],cell wall permeability (AKP leakage) (Shewanella [2]),secondary structure [3],self-assembly morphology [4],cell wall permeability (AKP leakage) (Pseudomonas [5]),bacteria distributed in Q1 and Q2 regions (disturbed membranes) (Pseudomonas [6]) [%],"bacteria in Q1 region (PI-positive, FDA-negative) (Shewanella [8]; Shewanella (Fig. 4D), flow cytometry) [%]",bacteria distributed in Q1 and Q2 regions (disturbed membranes) (Shewanella [8]) [%],morphological changes of bacterial cells (TEM) (Pseudomonas [9]),"antibacterial activity (in words) (Shewanella [1]; bacterial survival rate, S.2)","antibacterial activity (in words) (Pseudomonas [7]; bacterial survival rate, S.2)"
AKATKAAKALLKLWLL [AL-16],128,16,–,–,–,–,–,–,–,–,–,–
